Source: PubChem BioAssay (several laboratories)
The sample as a whole holds a higher share of hits than the screen did.
G6PDH counter = L. mesenteroides G6PDH inhibitors, counter-screen for G6PDH-coupled screening assays, biochemical, Leuconostoc mesenteroides enzyme; Purified L. mesenteroides G6PDH, diaphorase/resazurin coupled fluorescence, 45 min; glucose-6-phosphate dehydrogenase [Leuconostoc mesenteroides]; 200,000 tested, 0.12% active; inhibition, % at 5 µM
L major viab = Leishmania major promastigote growth inhibition, primary screen; 200,000 tested, 9% active; AID 1063, 2008; inhibition, % at 10 µM; Leishmania major promastigotes, resazurin fluorescence viability;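 note: promastigotes grown with compound for 44 hours at 28 °C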
Diaphorase inh = diaphorase inhibitors and chemical oxidizers, primary screen, counter-screen for diaphorase-coupled primary assays, biochemical, uHTS, resorufin fluorescence; inhibition, % at 20 µM; 190,000 tested, 0.69% active; diaphorase resazurin-to-resorufin fluorescence, NADH, 16 min; bacterial (C. kluyveri) enzyme, not human;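 active = primary screen inhibition at 20 µM above a set limit, cut at about 50% in these data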;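 note: plate controls were DMSO with full reaction for no effect and wells lacking NADH for full effect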
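System: Bacterial diaphorase enzyme (C. kluyveri) | Incubation: 16-min room-temperature incubation before reading | Benchmarks: No-NADH positive control and DMSO neutral control | Measured by: Resorufin fluorescence 544/590 nm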
PfG6PD inh = PfG6PD enzyme inhibitors, primary screen, biochemical, fluorescence intensity, uHTS | glucose-6-phosphate dehydrogenase-6-phosphogluconolactonase (Plasmodium falciparum 3D7) | PfGluPho enzyme, NADPH resazurin-diaphorase fluorescence | inhibition, % at 20 µM | 350,000 tested, 0.78% active;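 active = inhibition reaching at least a set limit at 20 µM in the primary screen, cut at about 59% in these data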;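 note: 0% = DMSO wells with substrate and 100% = DMSO wells lacking glucose-6-phosphate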
Redox H2O2 prof = compounds producing H2O2 with reducing agent – biochemical, NIH compound library profiling, artefact control for MLSCN library redox annotation, primary screen | activation, % at 10 µM | 200,000 tested, 0.03% active | AID 878, 2007 | DTT-dependent redox cycling H2O2, phenol red/HRP absorbance; 100% = 100 µM peroxide control, 0% = buffer;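 active = activation of at least 50% relative to the plate's high and low controls in the primary single-dose screen; inactive = activation below 50%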;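 note: compound incubated with DTT at 0.8 mM final as the reducing agent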
Diaph act CS = compounds boosting diaphorase resazurin reduction – biochemical, uHTS, resorufin fluorescence, counter-screen for diaphorase-coupled primary assays, primary screen | Diaphorase/resazurin coupled assay, 16 min; hits give high values; 1 = vehicle wells, 0 = NADH-free wells | activation factor at 20 µM | 190,000 tested, 0.005% active | AID 1229, 2008;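 active = diaphorase activity raised at least twofold by the compound at 20 µM; inactive = activation factor below 2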
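Assay system: bacterial diaphorase enzyme (C. kluyveri) / Input: enzyme 0.07 U/mL final / Medium: 50 mM HEPES pH 7.4 with 4.542 mM MgCl2, 0.005% Tween 20 / Doses: single compound dose of 20 µM, 1% DMSO final / Incubation: 16 min enzyme reaction, ambient temperature / Signal: fluorescence, excitation 544 nm and emission 590 nm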
Numbers without * were called inactive; . = no result shown. Cut-off read from the data, not from the text of the source, unless noted: active = inhibition above about 50%; inactive = the rest.

SMILES	G6PDH counter	L major viab	Diaphorase inh	PfG6PD inh	Redox H2O2 prof	Diaph act CS
Cn1nnnc1SCc1csc(Nc2ccccc2)n1	1	-3	13	30	2	0.9
COCCNc1ccc([N+](=O)[O-])cc1C(=O)Nc1cccc(C)n1	-1	2	11	-2	0	0.9
CN1CCN(C(=O)c2cc3nc(-c4ccc(F)cc4)cc(C(F)(F)F)n3n2)CC1	0	4	1	-1	0	1
Cc1ccc(NC(=S)N2CCCN(Cc3ccc(F)cc3)C2)c(C)c1	6	89*	4	-13	-1	1
CCOC(=O)c1sc(Nc2ccccc2)nc1C	12	1	11	-1	0	0.9
CCn1c2c(c(=N)c3ccccc31)CCC2	.	.	.	-2	.	.
O=S(=O)(Nc1ccccn1)c1cnc(Cl)c(Br)c1	-6	-8	11	-18	1	0.9
COc1ccc(CN(C(=O)c2ccco2)c2ccc(Br)cc2)cc1OC	12	-3	24	-25	0	0.8
CCOc1ccc(S(=O)(=O)N(CC)CC)cc1NS(=O)(=O)c1ccc(F)c(F)c1F	-5	60*	11	-15	1	0.9
COC(=O)c1ccc(C2NC(=S)N(c3ccccc3)C(C)=C2C(=O)Nc2ccccc2OC)cc1 (stereo not drawn)	2	72*	18	-10	0	0.8
COc1cccc(NC(=S)N2CCC(N(C)CC3CCCO3)CC2)c1 (stereo not drawn)	19	94*	0	-9	0	1
CCN1CCCC1CNCC(O)COc1ccc(C(C)(C)C)cc1C (stereo not drawn)	8	86*	-2	-1	-1	1
Cc1cc(C)cc(NC(=O)CSCc2nc3c(nnn3Cc3ccc(F)cc3)c(=O)[nH]2)c1	.	-4	.	-13	0	.
COc1ccc(SCC(=O)Nc2ccc(N3CCN(C)CC3)c(F)c2)cc1	12	94*	14	7	0	0.9
COc1cc(CNc2nc3ccccc3n2Cc2ccccc2)ccc1O	.	.	.	-1	.	.
N=c1c2c(ncn1Cc1ccco1)Oc1ccc3ccccc3c1C2c1ccccc1 (stereo not drawn)	11	96*	-22	20	1	1.2
Clc1ccc(/C=C/c2nc3ccccc3[nH]2)cc1	4	31	7	48	2	0.9
Cc1ccc(C(=O)N2CCN(c3ncnc4c3cnn4-c3ccccc3)CC2)cc1	.	53*	.	.	1	.
COc1cc2c(cc1OC)CN(Cc1cc(=O)oc3cc(C)c(C)cc13)CC2	3	5	22	-10	0	0.8
CCOc1ccc(N(CC(=O)NC2CCCCC2C)S(=O)(=O)c2c(C)noc2C)cc1 (stereo not drawn)	.	.	.	7	.	.
Cc1c(N2C(=O)CSC2c2ccc(F)cc2)c(=O)n(-c2ccccc2)n1C (stereo not drawn)	.	.	.	-13	.	.
Cc1cc(C)nc(NC2=NC3CCCCC3N2)n1 (stereo not drawn)	-2	64*	-3	-2	0	1
COc1cccc(/C=N/n2c(N)c(S(=O)(=O)c3cccs3)c3nc4ccccc4nc32)c1	-3	-2	8	-13	-4	0.9
Cc1cc(=O)[nH]c(SCC(=O)Nc2ccccc2C)n1	11	-8	11	1	-1	0.9
O=C(Nc1ccc(S(=O)(=O)NCc2ccco2)cc1)c1ccc2ccccc2n1	-42	52*	29	13	5	0.7
SMILES	G6PDH counter	L major viab	Diaphorase inh	PfG6PD inh	Redox H2O2 prof	Diaph act CS
O=C(NC1(C(F)(F)F)NC(=O)N(c2ccccc2)C1=O)c1cccs1 (stereo not drawn)	2	57*	11	-14	0	0.9
CCC(Oc1cc(Cl)ccc1Cl)C(=O)NN1C(=O)C2C3CCC(C3=C(C)C)C2C1=O (stereo not drawn)	6	98*	15	-1	0	0.8
Nc1cccc(NP(=O)(c2ccccc2)c2ccccc2)c1	.	.	.	1	.	.
OC(COc1ccc(Cl)cc1)CN1C2=NCCCN2c2ccccc21 (stereo not drawn)	2	63*	24	-2	2	0.8
Cc1ncc([N+](=O)[O-])n1Cc1cccc2ccccc12	12	57*	1	2	0	1
CCN(CC)S(=O)(=O)c1cc(NC(=O)COC(=O)c2sc3ccccc3c2Cl)ccc1C	11	50*	11	-3	0	0.9
Cn1c(SCc2ccc(F)cc2Cl)nc2ccccc2c1=O	.	.	.	-3	.	.
COc1ccc(OC)c(/C=C/C(=O)OCC(=O)Nc2cccc(C(C)=O)c2)c1	7	66*	2	-8	0	1
CCOC(=O)CCCNC(=O)CSc1nc2ccc(OCC)cc2[nH]1	0	-7	54*	8	-2	0.5
COc1ccc(-c2csc(/C(C#N)=C\c3ccc(OC)c([N+](=O)[O-])c3)n2)cc1	-1	91*	12	-9	2	0.9
COc1ccc(CC2(C)OC(c3ccc(Cl)cc3)=NN2C(C)=O)cc1 (stereo not drawn)	9	54*	12	-1	0	0.9
COc1ccccc1/C=N/NC(=O)c1nnn(-c2nonc2N)c1-c1ccccc1	.	.	.	16	.	.
O=C(Nc1cccc(-c2cnc3ccccc3n2)c1)c1cccc(NC(=O)c2ccco2)c1	7	69*	2	8	-1	1
COc1ccc(S(=O)(=O)N2CCOCC2)cc1NC(=O)Cn1nnc2ccccc2c1=O	7	6	16	0	0	0.8
O=C(COC(=O)c1cccs1)NCC1CCCCC1	11	-15	-2	4	-2	1
O=C(NN1C(=O)c2ccc(-c3ccc4c(c3)C(=O)N(NC(=O)c3cccnc3)C4=O)cc2C1=O)c1cccnc1	1	-5	2	-30	0	1
C=CCc1cc(Cl)ccc1OCCNCCN1CCOCC1	10	95*	26	10	-1	0.7
O=c1[nH]c(/C=C2\C=Nc3ccccc32)c(O)n1Cc1ccccc1F	6	19	69*	14	-2	0.3
Nc1c(Cl)ncnc1N/N=C/c1ccnc2ccccc12	3	-1	-3	20	0	1
OC(CN1CCN(c2ccccc2F)CC1)c1ccc(F)cc1 (stereo not drawn)	.	.	.	-6	.	.
